# Measured values as given in ChEMBL document CHEMBL1127831, “Synthesis and structure-activity relationships of new antitumor taxoids. Effects of cyclohexyl substitution at the C-3' and/or C-2 of taxotere (docetaxel)” (J Med Chem, 1994).
# Key:
# [1] = system: P388; assay: In vitro cytotoxicity against murine P388 doxorubicin resistant leukemia cell line; format: functional, cell-based; conditions: Mus musculus
# Procedure, shortened: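 P388/Dox cells grown in RPMI 1640 with 10% foetal calf serum, 2-mercaptoethanol, L-glutamine and antibiotics, with doxorubicin 1 μg/mL kept in the medium. Seeded at 1×10^5 cells/mL and exposed 96 h to a range of taxoid concentrations, quadruplicate points. Neutral red 0.02% added for 16 h, cells lysed in 1% SDS, OD read at 540 and 346 nm. IC50 = 50% growth inhibition, from three separate experiments.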
# [2] = system: P388; assay: In vitro cytotoxicity against murine P388 leukemia cell line; format: functional, cell-based; conditions: Mus musculus
# Procedure, shortened: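 P388 cells kept in RPMI 1640 with 10% foetal calf serum, 10 μM 2-mercaptoethanol, 2 mM L-glutamine and penicillin/streptomycin. Seeded at 1×10^5 cells/mL and grown 96 h with various taxoid concentrations, each in quadruplicate. Viability read by 16 h neutral red (0.02%) uptake, SDS lysis and OD at 540 and 346 nm. IC50 for 50% growth inhibition taken from three separate experiments.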
# [3] = Ratio of inhibition of the rate of microtubule disassembly by the compound to that of paclitaxel; format: functional
# Procedure, shortened: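 Porcine brain tubulin, MAP-depleted on phosphocellulose, used at 9 μM in MES pH 6.8 buffer with glycerol, 6 mM MgCl2 and 1 mM GTP. Taxoid in ethanol (0.1–5 μM) was added, tubulin polymerized 30 min at 37 °C, then cooled to 6 °C. Depolymerization rate was taken from the turbidity (350 nm) decline slope. The IC50 for 50% rate decrease was divided by the paclitaxel IC50.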
SMILES,IC50 [1] [µg/mL],IC50 [2] [µg/mL],IC50 ratio [3]
CC(=O)O[C@@]12CO[C@@H]1C[C@H](O)[C@@]1(C)C(=O)[C@H](O)C3=C(C)[C@@H](OC(=O)[C@H](O)[C@@H](NC(=O)OC(C)(C)C)c4ccccc4)C[C@@](O)([C@@H](OC(=O)c4ccccc4)[C@H]21)C3(C)C.O.O.O [DOCETAXEL],1.5,0.008,0.7
CC(=O)O[C@@]12CO[C@@H]1C[C@H](O)[C@@]1(C)C(=O)[C@H](O)C3=C(C)[C@@H](OC(=O)[C@H](O)C(NC(=O)OC(C)(C)C)c4ccccc4)C[C@@](O)([C@@H](OC(=O)C4CCCCC4)C12)C3(C)C (stereo not given in full),6.3,0.09,0.85
CC(=O)O[C@@]12CO[C@@H]1C[C@H](O)[C@@]1(C)C(=O)[C@H](O)C3=C(C)[C@@H](OC(=O)[C@H](O)C(NC(=O)OC(C)(C)C)C4CCCCC4)C[C@@](O)([C@@H](OC(=O)C4CCCCC4)C12)C3(C)C (stereo not given in full),3.6,0.076,2
CC(=O)O[C@@]12CO[C@@H]1C[C@H](O)[C@@]1(C)C(=O)[C@H](O)C3=C(C)[C@@H](OC(=O)[C@H](O)C(NC(=O)OC(C)(C)C)C4CCCCC4)C[C@@](O)([C@@H](OC(=O)c4ccccc4)C12)C3(C)C (stereo not given in full),3.1,0.063,0.72
CC(=O)O[C@H]1C(=O)[C@@]2(C)C([C@H](OC(=O)C3CCCCC3)[C@]3(O)C[C@H](OC(=O)[C@H](O)C(NC(=O)c4ccccc4)c4ccccc4)C(C)=C1C3(C)C)[C@]1(OC(C)=O)CO[C@@H]1C[C@@H]2O (stereo not given in full),7.5,0.45,1.7
